Test system: MS2 coat protein
Assay: apparent Kd, MS2 coat protein; higher = weaker binding; RNA-MaP array; FMN 200 µM where present
Method in brief: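 Designs on Illumina sequencing-chip clusters, transcribed by stalled E. coli RNA polymerase, were exposed to SNAP-549-labelled MS2 coat protein in doubling steps from 0.7 or 1.5 nM up to 3 µM, without and then with constant ligand. The buffer held 100 mM Tris-HCl pH 7.5, 80 mM KCl, 4 mM MgCl2, BSA, DTT, yeast tRNA and Tween-20. Apparent Kd values are medians of filtered per-cluster binding-curve fits to green signal normalised to red-channel RNA signal and control-cluster median Fmax.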

[1] = designed as: OFF switch for flavin mononucleotide, no ligand
[2] = ligand present: flavin mononucleotide, designed as: OFF switch for flavin mononucleotide
[3] = designed as: ON switch for flavin mononucleotide, no ligand
[4] = ligand present: flavin mononucleotide, designed as: ON switch for flavin mononucleotide

Row | Sequence | apparent Kd [1] [nM] | apparent Kd [2] [nM] | apparent Kd [3] [nM] | apparent Kd [4] [nM]
1 | CAGCGAAAGUAGAAGGCAGUACUGAUACAGUACUGAGGAUAUACAUGAGGAUCACCCAUGUACAAAAGCUGGAAAUAAAUAAAA | 6.56 | 6.81 | – | –
2 | UUUCAGCUCACAUGAGGAUCACCCAUGUCCGUUCGCCCGGACAGAAGGCACCCAUAACAAUGCGGUGAGGAUAUGUCAGCAAGG | – | – | 141 | 14
3 | GGAAGCACGACGGAGCUAAGGUAGAAGGAUAUCCACGGCUAUAUCCACAUGAGGAUCACCCAUGUGGAGAAGGUCUAUCUUAAG | 5.51 | 8.8 | – | –
4 | UCCUUGUCCUGAGGAUAUCCGCGGUUCCCAAAAGGAGAAGGCAGGACAUGAGGAUCACCCAUGUACCCAGAAAACGUGCAGAGU | 36.8 | 313 | – | –
5 | AGAUAGUGGUGAGGAUAUCAGAAUAGAAAGAAAUGAGAAGGCACACAUGAGGAUCACCCAUGUGAGUUCUUGAGAUUACAUGGU | 18.4 | 34.2 | – | –
6 | AUUUUGUCAGGAUAUGAGUAGUAGGACGAAAGUGUUAUUAUUUAGAAGGGACAUGAGGAUCACCCAUGUUUCUC | 12.3 | 15.8 | – | –
7 | AAUUCACAUGAGGAUCACCCAUGUCAGGAUAUGGUUUCACGUUUUUCUUUUCUUGAGGCCAGAAGGGACAGCUA | 67.6 | 79.1 | – | –
8 | CGGUCUUGCAACUAUUUGUUUCACAUGAGGAUCACCCAUGUCAGAAGGAGGUGCAUAUAUUAGACCUAGGAUAUGACGUGUAAA | 9.79 | 28.4 | – | –
9 | CUUGUACAUGAGGAUCACCCAUGUUAGGAUAUCUCGCCGUCGGCUUGCCGACGGUAUUAGAGAAGGGACAAGGG | 22.5 | 26.7 | – | –
10 | GGCGAACAGGCUAACAUGAGGAUCACCCAUGUGGACUCAUGGUAGGAUAUCGGGAAGGAGGAAACCGAGAAGGGCCGGUGAGCG | – | – | 158 | 39.5
11 | GUAGCUAUCGGAGGAUAUUCCUUGCGGAAACGCACAUGAGGAUCACCCAUGUAAAUAAAUAAUUGGGAGAAGGCCGAUAGCUAC | – | – | 45 | 14.9
12 | GUACGGAGGGAGAAGGGCUAGAAGGUCCAGCUUAUGUGUGUUGCAACAUGAGGAUCACCCAUGUAGCAGGAUAUCCCUUGUACA | 12.5 | 36.9 | – | –
13 | AUAUUACGAGGAUAUCGUUUUUUUCACAUGAGGAUCACCCAUGUUAUCCAUGUUUCGUUUCGAGAAGGCGUAAGUU | 50.6 | 36.1 | – | –
14 | GGAUCGAAAGUGAGGAUAUACCACUGGAUACAGUGGUAGAAGGCACAUGAGGAUCACCCAUGUCCUUACGAUCC | 20.8 | 117 | – | –
15 | ACAUGAUAUGUAGGAUAUCACAUUAAUUGUUUAAUAAUUGAAUUUAGGAUUUGAGAAGGACAUUUACAUGAGGAUCACCCAUGU | 16.9 | 12.7 | – | –
16 | CUAAAGCAUGUAGGAUAUGCGUGGCGAAGCUAUGCAGAAGGACAUGAGGAUCACCCAUGUCUUUCCGUCUGCGUACAGACGGAA | 19.1 | 52.4 | – | –
17 | CCUCUGUUAGGAUAUCAAACACUAUCUGCUCCAGAGUUAAGUGAGAAGGGACAUGAGGAUCACCCAUGUAAAAU | 26.9 | 33.7 | – | –
18 | GUCCUUUCUGAGGAUAUUAUCUGGUUCGAUUGAUAAGAAGGCAGUACAUGAGGAUCACCCAUGUGGGUCGUCUG | 31.6 | 69.5 | – | –

Row | Sequence | apparent Kd [1] [nM] | apparent Kd [2] [nM] | apparent Kd [3] [nM] | apparent Kd [4] [nM]
19 | UCAAGUAUGUAGGAUAUCGAUGUCGAAAGACAUCGAGAAGGACGUACAUGAGGAUCACCCAUGUAACUUGCAUG | 296 | 270 | – | –
20 | GGGAAGUUAGGAUAUGCUGCUCGUCACUUGCGUGAUGAGUAGCAGAAGGAACAUGAGGAUCACCCAUGUAAAAA | 31.9 | 37.6 | – | –
21 | UGUAUUAACGGAGGAUAUCGAUAUCAAACAUGAGGAUCACCCAUGUUGAGGAUCACCCAUGUCCAUGAGAAGGCCGGCGUACUU | – | – | 36.2 | 29.4
22 | AAAUAAACUAGCAUAAUAUCCUCACAUGAGGAUCACCCAUGUCAGGAUAUUUGUCCUAAAAGGACAGAGAAGGGACGUGCUAGA | 5.07 | 6.27 | – | –
23 | UUAAUGAUGUUAGGAUAUACAUGAGGAAUCCUCGUAGAAGGAACAUGACAUGAGGAUCACCCAUGUAACGCUCCGUAGAGCGUA | – | – | 70.2 | 94.3
24 | GGCCGGGCAGGAUAUACAUGAGGAUCACCCAUGUAUAUCCUUCAGCAUGGAUCCUCAUGUAGAAGGGCCCGGCC | 13.2 | 11.9 | – | –
25 | ACGGACCUAGGAUAUACAUGAGGAUCACCCAUGUGCCCGCAUGGUCCGGGUCCUGAGAGUAGAAGGAGGAGCGA | 50.9 | 43.2 | – | –
26 | GGGCAACAUGAGGAUCACCCAUGUCAGGAUAUCGGGCCCGGGCCGAAAGGCCCGGGCCCGAGAAGGGACAGCCC | 21.3 | 21.6 | – | –
27 | GCACUUGCGUAGAAGGUACAUUAUAAUUAAUUGUAAGGAUAUACAAACAUGAGGAUCACCCAUGUAAAUGGAAUUUGCAAGUGC | – | – | 6.52 | 6.36
28 | CACUCGUGUCUAGGAUAUGAGUGACAAGCGCGAGAUUUUCUCGCUGCUAGCUCAGAAGGAGACAUGAGGAUCACCCAUGUAAGG | 144 | 25.4 | – | –
29 | GUUCUUCCUGUAAGGAUAUCCAUGUAUCAAUUUAUGGAGAAGGUACAUGAGGAUCACCCAUGUCACCCGCGUUA | 20.9 | 50.7 | – | –
30 | AGUGUCAUCGAGAAGGCCUCAUGAACAUGAGGAUCACCCAUGUAAUAUGGGAGGAUAUCGAUGAUACAGCUACGUUUCGUAGCA | – | – | 51.4 | 33.9
31 | AACCUAUUACAGAAGGCCAGCUACAUGAGGAUCACCCAUGUCGAGUCAUGGAGGAUAUGUAGUAAUUUACUCGCAGAUGAGUGC | – | – | 24.4 | 4.9
32 | AUCAGCUCGUGAGGAUAUGCGUCACUGCGUCAGCAGUGUGGUAAGAUCACAUGAGGAUCACCCAUGUAGAAGGCACGAGCUGAU | 34 | 455 | – | –
33 | UAACCUCGCGUCAGGAUAUGUGAGGACUGUGACGCACAGAAGGGACAUGAGGAUCACCCAUGUGAAAGAAAUAA | 26.8 | 82.5 | – | –
34 | GGAAUAGCAUGAGGAUAUGCUGGAGUUUAGACAGCAGAAGGCAUGUCAUAAGACAUGAGGAUCACCCAUGUAAUUACAAUACCA | – | – | 102 | 11.7
35 | AGACGGAGCUGAGGAUAUAACAUGAGGAUCACCCAUGUAAGUCUCCAGGAAACUGGAGACAAUAGUUAGAAGGCAGCUCCGUCA | 13.6 | 22.3 | – | –
36 | AGUGCUAGAGGAUAUGCAGUGGCGUUCUGUAUUCACAGCUCACAUGAGGAUCACCCAUGUAGAAGGCUAGCUAC | 23.6 | 106 | – | –

Reference: the EternaBench riboswitch data
